In series [1] the test system is trypsin, chymotrypsin, and proteinase K. In words: Proteolytic stability assay. Type of series: in vitro ADME. Conditions: reaction mixture post-incubation with enzyme cocktail, ESI-MS positive mode. In short, it runs like this: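 Test compound (10 mM) was incubated with a 1:1:1 trypsin/chymotrypsin/proteinase K mixture (0.3 mg/mL) at 37 °C for 0–6 h. Enzymes were inactivated with an equal volume of acetonitrile containing 1% TFA for 15 min at 4 °C. The post-incubation reaction mixture was analysed by ESI-MS for intact peptide.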

Series [2] has as its system human embryonic lungs (L132) cell lines. The experiment in a line: Cell viability. Format: cell-based. As to conditions: L132 cells, 100 μM peptide, 4 h, absorbance 570 nm, triplicate.

From article PMC9097201 (ACS Omega, 2022) come the findings set out here.

Structures are written as SMILES. Where a SMILES comes first, the peptide text is derived from it. [ ]: non-standard residue; d: D form. Nle = CCCC[C@H](N)C(=O)O; Dab = NCC[C@H](N)C(=O)O

As to `CCCC[C@H](NC(=O)[C@H](CCN)NC(=O)[C@H](CCN)NC(=O)[C@H](CCCC)NC(=O)[C@H](Cc1c[nH]c2ccccc12)NC(=O)[C@H](CCN)NC(=O)[C@@H](N)CCCC)C(N)=O` [P36, Nle-Dab-Trp-Nle-Dab-Dab-Nle-CONH2] (H-[Nle][Dab]W[Nle][Dab][Dab][Nle]-NH2), the “chemical integrity after protease incubation (ESI-MS)” value in series [1] is reported as “contained only intact P36”. In addition, in series [2], the “cell viability (MTT)” value is ~90%.
